According to ChEMBL document CHEMBL1150419, “Structure-activity relationships of a peptide inhibitor of the human FcRn:human IgG interaction” (Bioorg Med Chem, 2008):
Bridge positions count the residues as written; N and C are the ends. Square brackets hold non-standard residues; d marks the D form. Peptide text beside a SMILES is read from it. NMeA = CN[C@@H](C)C(=O)O; Dab = NCC[C@H](N)C(=O)O; βAla = NCCC(=O)O

Experiments:
[1] = target: T1, IgG receptor FcRn large subunit p51 (Homo sapiens, UniProt P55899); assay: Binding affinity to human FcRn at pH 6 by surface plasmon resonance assay
T1 sequence (P55899 whole entry): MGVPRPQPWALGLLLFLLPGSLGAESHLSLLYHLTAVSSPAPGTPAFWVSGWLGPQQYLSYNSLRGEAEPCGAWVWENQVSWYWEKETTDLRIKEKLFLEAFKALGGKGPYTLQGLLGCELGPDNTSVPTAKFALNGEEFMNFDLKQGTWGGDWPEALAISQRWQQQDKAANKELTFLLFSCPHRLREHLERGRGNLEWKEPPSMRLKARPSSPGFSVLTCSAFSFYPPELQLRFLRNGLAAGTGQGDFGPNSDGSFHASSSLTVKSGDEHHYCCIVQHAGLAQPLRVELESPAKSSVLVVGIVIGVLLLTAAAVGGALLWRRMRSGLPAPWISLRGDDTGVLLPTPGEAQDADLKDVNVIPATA
Summary of the method: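 Soluble human FcRn coupled to the dextran surface of a CM5 chip; peptide dilutions flowed over the chip. The equilibrium response at each dilution was plotted against concentration and fitted to a steady-state affinity model to give Kd.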

[2] = target: T1, IgG receptor FcRn large subunit p51; assay: Inhibition of human IgG binding to soluble human FcRn by ELISA
Summary of the method: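 Biotinylated soluble human FcRn immobilized on neutravidin plates, incubated with hIgG (3 nM, constant) and peptide at varying concentrations for 2 h at 37 °C. After washing, bound hIgG detected with peroxidase-conjugated hIgG-specific Fab fragments.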

[3] = target: T1, IgG receptor FcRn large subunit p51; assay: Binding affinity to human FcRn at pH 7.4 by surface plasmon resonance assay
Summary of the method: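 Soluble human FcRn coupled to the dextran surface of a CM5 chip; peptide dilutions flowed over the chip. Equilibrium response at each dilution plotted against concentration, and Kd fitted with a steady-state affinity model.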

Compound | Kd [1] | IC50 [2] | Kd [3]
CC(C)C[C@@H](C(=O)N[C@@H](Cc1ccc(O)cc1)C(=O)N1CCC[C@H]1C(=O)N[C@@H](CS)C(=O)O)N(C)C(=O)CN(C)C(=O)CNC(=O)[C@H](Cc1ccccc1)NC(=O)[C@H](Cc1cnc[nH]1)NC(=O)CNC(=O)[C@@H](NC(=O)[C@@H](NC(=O)[C@H](Cc1ccccc1)NC(=O)[C@@H](N)CCCNC(=N)N)C(C)(C)S)[C@@H](C)O | 0.031 µM | 0.57 µM | –
CC(C)C[C@@H](C(=O)N[C@@H](Cc1ccc(O)cc1)C(=O)N1CCC[C@H]1C(=O)N[C@@H](CS)C(=O)O)N(C)C(=O)CN(C)C(=O)CNC(=O)[C@H](Cc1ccccc1)NC(=O)[C@H](Cc1ccc(N=C(N)N)cc1)NC(=O)CNC(=O)[C@@H](NC(=O)[C@@H](NC(=O)[C@H](Cc1ccccc1)NC(=O)[C@@H](N)CCCN=C(N)N)C(C)(C)S)[C@@H](C)O | 0.074 µM | – | 0.073 µM
CC(C)C[C@@H](C(=O)N[C@@H](Cc1ccc(O)cc1)C(=O)N1CCC[C@H]1C(=O)N[C@@H](CS)C(=O)O)N(C)C(=O)CN(C)C(=O)CNC(=O)[C@H](Cc1ccccc1)NC(=O)[C@H](Cc1ccc(N)cc1)NC(=O)CNC(=O)[C@@H](NC(=O)[C@@H](NC(=O)[C@H](Cc1ccccc1)NC(=O)[C@@H](N)CCCNC(=N)N)C(C)(C)S)[C@@H](C)O | – | 4.6 µM | 1.1 µM
CC(C)C[C@H](NC(=O)CN1CC[C@@H](NC(=O)[C@H](Cc2ccccc2)NC(=O)[C@H](Cc2cnc[nH]2)NC(=O)CNC(=O)[C@@H](NC(=O)[C@@H](NC(=O)[C@H](Cc2ccccc2)NC(=O)[C@@H](N)CCCN=C(N)N)C(C)(C)S)[C@@H](C)O)C1=O)C(=O)N[C@@H](Cc1ccc(O)cc1)C(=O)N1CCC[C@H]1C(=O)N[C@@H](CS)C(=O)O | 0.28 µM | 2.3 µM | –
CC(C)C[C@H](NC(=O)CNC(=O)CNC(=O)[C@H](Cc1ccccc1)NC(=O)[C@H](Cc1cnc[nH]1)NC(=O)CNC(=O)[C@@H](NC(=O)[C@@H](N)CS)[C@@H](C)O)C(=O)N[C@@H](Cc1ccc(O)cc1)C(=O)N1CCC[C@H]1C(=O)N[C@@H](CS)C(=O)O (H-CTGHFGGLYPC-OH) | 20 µM | 110 µM | –
CC(C)C[C@H](NC(=O)CNC(=O)CNC(=O)[C@H](Cc1ccccc1)NC(=O)[C@H](Cc1cnc[nH]1)NC(=O)CNC(=O)[C@@H](NC(=O)[C@@H](N)CS)[C@@H](C)O)C(=O)N[C@@H](Cc1ccc(O)cc1)C(=O)N1CCC[C@H]1C(=O)N[C@@H](CS)C(=O)N[C@@H](CC(N)=O)C(=O)NCC(=O)N1CCC[C@H]1C(=O)O (H-CTGHFGGLYPCNGP-OH) | 34 µM | 239 µM | –
CC(C)C[C@H](NC(=O)[C@H](Cc1ccc(O)cc1)NC(=O)[C@@H]1CSSC[C@H](NC(=O)[C@H](Cc2ccccc2)NC(=O)[C@H](CO)NC(=O)[C@@H](N)CC(N)=O)C(=O)N[C@@H](CCCN=C(N)N)C(=O)NCC(=O)N[C@@H](CCCN=C(N)N)C(=O)N2CCC[C@H]2C(=O)NCC(=O)N[C@@H](Cc2cnc[nH]2)C(=O)N[C@@H](Cc2ccccc2)C(=O)NCC(=O)NCC(=O)N1)C(=O)N[C@@H](Cc1ccccc1)C(=O)O (H-NSFCRGRPGHFGGCYLF-OH; disulfide 4-14) | 9.4 µM | 33 µM | –
CC(C)C[C@H](NC(=O)CNC(=O)CNC(=O)[C@H](Cc1ccccc1)NC(=O)[C@H](Cc1cnc[nH]1)NC(=O)CNC(=O)[C@@H](NC(=O)[C@H](CS)NC(=O)[C@H](C)NC(=O)[C@H](CCCN=C(N)N)NC(=O)[C@@H](N)CCC(N)=O)[C@@H](C)O)C(=O)N[C@@H](Cc1ccc(O)cc1)C(=O)N1CCC[C@H]1C(=O)N[C@@H](CS)C(=O)N[C@@H](CC(N)=O)C(=O)NCC(=O)N1CCC[C@H]1C(=O)O (H-QRACTGHFGGLYPCNGP-OH) | 28 µM | 95 µM | –
CC(C)C[C@H](NC(=O)CNC(=O)CNC(=O)[C@H](Cc1ccccc1)NC(=O)[C@H](Cc1cnc[nH]1)NC(=O)CNC(=O)[C@H](C)NC(=O)[C@H](CS)NC(=O)[C@H](Cc1ccccc1)NC(=O)[C@H](CCCN=C(N)N)NC(=O)[C@@H](N)CCC(N)=O)C(=O)N[C@@H](Cc1ccc(O)cc1)C(=O)N1CCC[C@H]1C(=O)N[C@@H](CS)C(=O)N[C@@H](CC(N)=O)C(=O)NCC(=O)N1CCC[C@H]1C(=O)O (H-QRFCAGHFGGLYPCNGP-OH) | 4.9 µM | 30 µM | –
CC(C)C[C@H](NC(=O)CNC(=O)CNC(=O)[C@H](C)NC(=O)[C@H](Cc1cnc[nH]1)NC(=O)CNC(=O)[C@@H](NC(=O)[C@H](CS)NC(=O)[C@H](Cc1ccccc1)NC(=O)[C@H](CCCNC(=N)N)NC(=O)[C@@H](N)CCC(N)=O)[C@@H](C)O)C(=O)N[C@@H](Cc1ccc(O)cc1)C(=O)N1CCC[C@H]1C(=O)N[C@@H](CS)C(=O)N[C@@H](CC(N)=O)C(=O)NCC(=O)N1CCC[C@H]1C(=O)O (H-QRFCTGHAGGLYPCNGP-OH) | > 250 µM | > 125 µM | –
C[C@H](NC(=O)CNC(=O)CNC(=O)[C@H](Cc1ccccc1)NC(=O)[C@H](Cc1cnc[nH]1)NC(=O)CNC(=O)[C@@H](NC(=O)[C@H](CS)NC(=O)[C@H](Cc1ccccc1)NC(=O)[C@H](CCCN=C(N)N)NC(=O)[C@@H](N)CCC(N)=O)[C@@H](C)O)C(=O)N[C@@H](Cc1ccc(O)cc1)C(=O)N1CCC[C@H]1C(=O)N[C@@H](CS)C(=O)N[C@@H](CC(N)=O)C(=O)NCC(=O)N1CCC[C@H]1C(=O)O (H-QRFCTGHFGGAYPCNGP-OH) | 26 µM | 107 µM | –
CC(C)C[C@H](NC(=O)CNC(=O)CNC(=O)[C@H](Cc1ccccc1)NC(=O)[C@H](Cc1cnc[nH]1)NC(=O)CNC(=O)[C@@H](NC(=O)[C@H](CS)NC(=O)[C@H](Cc1ccccc1)NC(=O)[C@H](CCCNC(=N)N)NC(=O)[C@@H](N)CCC(N)=O)[C@@H](C)O)C(=O)N[C@@H](C)C(=O)N1CCC[C@H]1C(=O)N[C@@H](CS)C(=O)N[C@@H](CC(N)=O)C(=O)NCC(=O)N1CCC[C@H]1C(=O)O (H-QRFCTGHFGGLAPCNGP-OH) | > 250 µM | > 125 µM | –
CC(C)C[C@H](NC(=O)CNC(=O)CNC(=O)[C@H](Cc1ccccc1)NC(=O)[C@H](Cc1cnc[nH]1)NC(=O)CCNC(=O)[C@@H](NC(=O)[C@H](CS)NC(=O)[C@H](Cc1ccccc1)NC(=O)[C@H](CCCNC(=N)N)NC(=O)[C@@H](N)CCC(N)=O)[C@@H](C)O)C(=O)N[C@@H](Cc1ccc(O)cc1)C(=O)N1CCC[C@H]1C(=O)N[C@@H](CS)C(=O)N[C@@H](CC(N)=O)C(=O)NCC(=O)N1CCC[C@H]1C(=O)O (H-QRFCT[βAla]HFGGLYPCNGP-OH) | > 250 µM | > 125 µM | –
CC(C)C[C@H](NC(=O)CNC(=O)CNC(=O)[C@H](Cc1ccccc1)NC(=O)[C@H](Cc1cnc[nH]1)NC(=O)CNC(=O)[C@H](C)N(C)C(=O)[C@H](CS)NC(=O)[C@H](Cc1ccccc1)NC(=O)[C@H](CCCNC(=N)N)NC(=O)[C@@H](N)CCC(N)=O)C(=O)N[C@@H](Cc1ccc(O)cc1)C(=O)N1CCC[C@H]1C(=O)N[C@@H](CS)C(=O)N[C@@H](CC(N)=O)C(=O)NCC(=O)N1CCC[C@H]1C(=O)O (H-QRFC[NMeA]GHFGGLYPCNGP-OH) | 18 µM | 169 µM | –
CC(C)C[C@H](NC(=O)CNC(=O)CNC(=O)[C@H](Cc1ccccc1)NC(=O)[C@H](Cc1cnc[nH]1)NC(=O)CNC(=O)[C@@H](NC(=O)[C@H](CCN)NC(=O)[C@H](Cc1ccccc1)NC(=O)[C@H](CCCN=C(N)N)NC(=O)[C@@H](N)CCC(N)=O)[C@@H](C)O)C(=O)N[C@@H](Cc1ccc(O)cc1)C(=O)N1CCC[C@H]1C(=O)N[C@@H](CCC(=O)O)C(=O)N[C@@H](CC(N)=O)C(=O)NCC(=O)N1CCC[C@H]1C(=O)O (H-QRF[Dab]TGHFGGLYPENGP-OH) | 4.8 µM | 81 µM | –
H-QRFSTGHFGGLYPSNGP-OH | 230 µM | > 125 µM | –
H-TGHFGGLYP-OH | > 250 µM | > 250 µM | –
